Results taken from ChEMBL document CHEMBL4346662, “Synthesis of novel 7-azaindole derivatives containing pyridin-3-ylmethyl dithiocarbamate moiety as potent PKM2 activators and PKM2 nucleus translocation inhibitors” (Eur J Med Chem, 2019).
Activity calls are given as the source filed them. The rule behind the calls is not given here.

Tests used:
Pyruvate kinase PKM [1] = molecular target: T1, Pyruvate kinase PKM (Homo sapiens, UniProt P14618); assay: Activation of human recombinant His-tagged PKM2 expressed in Escherichia coli assessed as maximal activity using PEP as substrate measured at 30 sec between 3 and 6 mins in presence of […] by fluorescent pyruvate kinase-lactate dehydrogenase coupled assay relative to control
How it was run: (§1)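 Pyruvate kinase activity read by fluorescent pyruvate kinase–lactate dehydrogenase coupled assay; AC50 and maximal activation are means of at least two determinations.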
Target sequence in this assay (P14618 2-531 limits assumed): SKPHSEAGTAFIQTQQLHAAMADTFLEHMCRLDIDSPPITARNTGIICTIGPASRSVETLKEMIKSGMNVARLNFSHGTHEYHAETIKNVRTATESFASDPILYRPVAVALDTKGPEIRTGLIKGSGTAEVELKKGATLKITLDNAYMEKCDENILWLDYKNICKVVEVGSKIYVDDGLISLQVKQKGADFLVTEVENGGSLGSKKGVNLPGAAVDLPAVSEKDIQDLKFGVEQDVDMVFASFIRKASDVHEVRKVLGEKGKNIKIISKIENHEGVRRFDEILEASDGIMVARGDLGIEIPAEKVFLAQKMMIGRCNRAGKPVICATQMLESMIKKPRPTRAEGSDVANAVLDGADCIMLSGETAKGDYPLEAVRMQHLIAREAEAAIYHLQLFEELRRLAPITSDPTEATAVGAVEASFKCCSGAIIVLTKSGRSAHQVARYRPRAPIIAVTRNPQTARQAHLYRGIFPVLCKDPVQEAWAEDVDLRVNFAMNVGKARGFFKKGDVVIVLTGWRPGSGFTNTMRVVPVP

Pyruvate kinase PKM [2] = molecular target: T1, Pyruvate kinase PKM; assay: Activation of human recombinant His-tagged PKM2 expressed in Escherichia coli using PEP as substrate measured at 30 sec between 3 and 6 mins in presence of […] by fluorescent pyruvate kinase-lactate dehydrogenase coupled assay; how it was run: as §1
Target sequence in this assay (P14618 whole entry): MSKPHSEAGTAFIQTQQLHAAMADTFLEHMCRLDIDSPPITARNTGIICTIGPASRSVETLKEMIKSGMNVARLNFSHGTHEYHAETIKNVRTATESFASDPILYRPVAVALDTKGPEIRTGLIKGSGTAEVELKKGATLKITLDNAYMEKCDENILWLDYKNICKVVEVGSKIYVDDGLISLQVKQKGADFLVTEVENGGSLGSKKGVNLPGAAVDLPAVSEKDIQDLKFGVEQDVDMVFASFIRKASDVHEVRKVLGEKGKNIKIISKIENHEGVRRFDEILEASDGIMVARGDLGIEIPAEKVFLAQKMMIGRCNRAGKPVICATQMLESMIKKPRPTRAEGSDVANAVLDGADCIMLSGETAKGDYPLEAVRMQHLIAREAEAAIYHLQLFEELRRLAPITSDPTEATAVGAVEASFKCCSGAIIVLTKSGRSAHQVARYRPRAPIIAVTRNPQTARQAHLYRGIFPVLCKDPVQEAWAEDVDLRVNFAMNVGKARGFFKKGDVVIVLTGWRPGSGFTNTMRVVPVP

A-375 = assay: Antiproliferative activity against human A375 cells assessed as reduction in cell growth incubated for 72 hrs by CellTiter-Glo assay; type: functional, cell-based; conditions: A-375, 72 h
How it was run: (§2)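 Cells (H1299 in RPMI 1640; HCT116 and A375 in DMEM; 10% FBS, 37 °C, 5% CO2) plated at 2000 per well, left 24 h, then exposed to ten concentrations or DMSO for 72 h. CellTiter-Glo added, 30 min at room temperature in dark, luminescence read. IC50 fitted from triplicate experiments.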

HCT-116 = assay: Antiproliferative activity against human HCT116 cells assessed as reduction in cell growth incubated for 72 hrs by CellTiter-Glo assay; type: functional, cell-based; conditions: HCT-116, 72 h; how it was run: as §2
NCI-H1299 = assay: Antiproliferative activity against human H1299 cells assessed as reduction in cell growth incubated for 72 hrs by CellTiter-Glo assay; type: functional, cell-based; conditions: NCI-H1299, 72 h; how it was run: as §2

Row | Structure (SMILES) | %max (Pyruvate kinase PKM [1]) | AC50 (Pyruvate kinase PKM [2]; read-out: AC50) [µM] | AC50 (Pyruvate kinase PKM [2]) | IC50 (A-375) [µM] | IC50 (HCT-116) [µM] | IC50 (NCI-H1299) [µM]
1 | O=C(CCSC(=S)NCc1cccnc1)c1c[nH]c2ncc(-c3ccc(Cl)cc3)cc12 | inactive | > 20 |  |  |  | 
2 | O=C(CCSC(=S)NCc1cccnc1)c1c[nH]c2nccc(C3CC3)c12 | inactive |  | Not Active |  |  | 
3 | O=C(CCSC(=S)NCc1cccnc1)c1c[nH]c2nccc(-c3ccccc3)c12 | 28% | 2.17 |  |  |  | 
4 | O=C(CCSC(=S)NCc1cccnc1)c1cn(C2CCC2)c2ncccc12 | 93% | 3.93 |  | 1.34 | 3.52 | 4.2
5 | O=C(CCSC(=S)NCc1cccnc1)c1cnn2ccccc12 | 23% | > 20 |  |  |  | 
6 | O=C(CCSC(=S)NCc1cccnc1)c1c[nH]c2nccc(Br)c12 | 83% | 0.61 |  | 1.99 | 4.9 | > 10
7 | O=C(CCSC(=S)NCc1cccnc1)c1cn(-c2cccs2)c2ncccc12 | inactive |  | Not Active |  |  | 
8 | O=C(CCSC(=S)NCc1cccnc1)c1cnn2ncccc12 | 44% | 0.22 |  | 0.33 | 1.52 | 1.76
9 | O=C(CCSC(=S)NCc1cccnc1)c1c[nH]c2nccc(Cl)c12 | 122% | 1.14 |  | 0.41 | 2.06 | 2.5
10 | O=C(CCSC(=S)NCc1cccnc1)c1c[nH]c2ncc(Cl)cc12 | 71% | 0.18 |  | 3.38 | 6.16 | 8.87
